# An excerpt weighted towards active compounds, which were near 3.3% of everything screened.
# HTRA1 inh – inhibitors of human serine peptidase HTRA1. hit rate 0.5% among 340,000. inhibition, % at 5.96 µM. Q92743. recombinant HTRA1, FP-rhodamine activity-based probe, fluorescence polarization. AID 504803; in the data active = inhibition above about 36%
# ABHD4 inh – ABHD4 (mouse) inhibition, primary FP screen. hit rate 0.54% among 370,000. purified mABHD4, FP-Rh probe fluorescence polarization. inhibition, % at 8.92 µM. AID 720543;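 active = inhibition exceeding the mean over every tested compound plus 3 SD, cut at about 30% in these data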
#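 system = mouse ABHD4 enzyme, wild type | medium = HEPES pH 7.0, NaCl, Pluronic buffer | also added = FP-Rh probe | incubation = Enzyme–compound pre-incubation 45 min, then probe 60 min, both 25 °C | technique = fluorescence polarization, excitation 525 nm, emission 598 nm, BODIPY TMR filters | controls = S159A mutant high control, sample median low control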
# SIAE primary – human SIAE inhibition, primary screen; Q9HAT2; SIAE FP-Rh probe binding, fluorescence polarization; inhibition, % at 9.66 µM; hit rate 0.69% among 370,000; AID 1053197;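 active = inhibition above a cutoff: mean of compounds within the control limits plus 3 SD of those, cut at about 17% in these data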
# Target sequence (Q9HAT2 whole entry, looked up): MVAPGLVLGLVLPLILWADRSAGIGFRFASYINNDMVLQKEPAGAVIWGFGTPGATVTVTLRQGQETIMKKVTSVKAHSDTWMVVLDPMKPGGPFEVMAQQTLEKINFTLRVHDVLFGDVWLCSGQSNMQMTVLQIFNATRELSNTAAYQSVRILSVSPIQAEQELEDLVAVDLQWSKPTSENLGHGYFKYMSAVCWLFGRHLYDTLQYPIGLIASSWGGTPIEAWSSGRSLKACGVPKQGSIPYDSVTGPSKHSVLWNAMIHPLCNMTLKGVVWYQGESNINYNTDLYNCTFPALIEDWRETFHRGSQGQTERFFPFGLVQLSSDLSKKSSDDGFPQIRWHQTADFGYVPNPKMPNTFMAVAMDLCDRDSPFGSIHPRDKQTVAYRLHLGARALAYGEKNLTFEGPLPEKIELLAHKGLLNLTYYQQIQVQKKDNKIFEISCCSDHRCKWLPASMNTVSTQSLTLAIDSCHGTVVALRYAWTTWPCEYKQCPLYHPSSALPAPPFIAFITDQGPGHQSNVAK
# PRMT1 FP inh – blocks human protein arginine methyltransferase 1; Q99873; recombinant PRMT1, activity-based probe fluorescence polarization; inhibition, % at 2.79 µM; hit rate 1.3% among 370,000; AID 652257;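 active = inhibition above about 21% made by adding two undisclosed values, limit read from the data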
# rCAG binder – r(CAG) repeat RNA binding; TO-PRO-1 dye displacement fluorescence; inhibition, % at 3 µM; hit rate 1.3% among 370,000;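 active = inhibition above the plate cutoff, the mean of all test compounds on that plate plus 3 SD, cut at about 35% in these data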;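 note: higher means more dye released from RNA so lower well fluorescence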
# rCAG bind conf – r(CAG) RNA repeat binding, confirmation; TO-PRO-1 dye displacement fluorescence; shares compounds with rCAG binder; inhibition, % at 3 µM; hit rate 70% among 4,300;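 active = inhibition above a per-plate cutoff, the mean inhibition of sample wells plus 3 SD, cut at about 35% in these data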;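 note: loss of TO-PRO-1 fluorescence as compound displaces dye from 1x1 AA loop RNA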
# dCAG dye counter – disrupts DNA CAG TO-PRO-1 complex, flagging rCAG hits. shares compounds with rCAG binder. d(CAG) DNA oligo TO-PRO-1 dye displacement, fluorescence. inhibition, % at 3 µM. hit rate 94% among 4,300. AID 652068;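 active = inhibition above its plate's cutoff, the mean test-well inhibition plus 3 SD, cut at about 4.8% in these data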;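 note: hits displace the dye from DNA and so lower well fluorescence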
# dCAG dye DR – DNA CAG dye complex inhibition, dose response counter-screen; shares compounds with rCAG binder; DNA CAG/GTC duplex TO-PRO-1 dye displacement fluorescence; IC50, µM; hit rate 20% among 250; AID 686960; in the data active = IC50 below about 10 µM
# Hits are given with their value; n = inactive; x = no result given.
SMILES,HTRA1 inh,ABHD4 inh,SIAE primary,PRMT1 FP inh,rCAG binder,rCAG bind conf,dCAG dye counter,others
COc1cccc(C(=O)NCc2ccc3c(c2)cc(C)n3C)c1,n,n,n,n,n,x,x,
COc1cccc(N(CC(=O)NC2CCCCC2)C(=O)CCCC(=O)Nc2ccccn2)c1,n,n,n,n,n,x,x,
O=C(COc1ncnc2c(Cl)cc(Cl)cc12)Nc1cc([N+](=O)[O-])ccc1Cl,n,n,n,n,68,n,9.4,
COc1ccc(Nc2nc(-c3cccs3)cs2)cc1,x,n,n,n,n,x,x,
Cc1ccc2c(C)c(C(=O)Nc3ccc(S(=O)(=O)Nc4onc(C)c4C)cc3)oc2c1,n,n,n,n,79,74,40,
CC1=CC(c2ccc(Cl)cc2)n2nc(NS(=O)(=O)c3ccc(C)cc3)nc2N1 (stereo unspecified),n,n,n,n,46.8,51.6,17.0,
CCc1ccc(S(=O)(=O)Nc2ccc(-c3nc4cccnc4s3)cc2)s1,n,n,n,n,57,58,22,
C[C@@H]1CCCCO[C@H](CN(C)C(=O)Cc2ccccc2)[C@@H](C)CN([C@H](C)CO)C(=O)c2cc(NC(=O)Nc3ccccc3)ccc2O1,n,n,n,n,n,x,x,
CCOc1cc(/C=C\c2nc(O)c([N+](=O)[O-])c(=O)[nH]2)ccc1OC(C)CC (stereo unspecified),n,n,n,n,44.7,45.7,9.5,dCAG dye DR=n
CC1(C(=O)NS(=O)(=O)c2ccc(C#N)cc2)CCN1C(=O)Cc1ccc(-c2ccccc2)cc1 (stereo unspecified),x,n,n,n,42.2,42.6,11.3,
Cc1ccccc1S(=O)(=O)NC(=O)C1(C)CCN1C(=O)CCc1ccc(Cl)cc1Cl (stereo unspecified),x,n,n,n,44,n,6.1,
CCCCOCCCNC(=O)C[C@H]1C[C@@]2(C(=O)OC)C(=C[C@H](C(C)(C)C)O[C@@H]2C)N(CCC2=CCCCC2)C1=O,x,n,n,n,n,x,x,
COc1ccc(-c2ccc3c(n2)CCCN3S(=O)(=O)c2c(C)noc2C)cc1,x,n,n,n,n,x,x,
COc1ccc(C2CC(c3ccccc3)=NN2c2ccc(N)cc2)cc1 (stereo unspecified),n,n,n,n,n,x,x,
Cc1ccc2nc(-c3ccccc3)cn2c1,n,n,n,n,n,x,x,
Cc1nn(-c2ccc(F)cc2)c(Cl)c1C(=O)OC(C)C(=O)N(C)C1CCCCC1 (stereo unspecified),n,n,n,n,n,x,x,
COc1cccc(CN2CCNC(=O)C2CC(=O)N(C)C2CCCCC2)c1OC (stereo unspecified),n,n,n,n,n,x,x,
Cc1cc(NS(=O)(=O)c2ccc(NC(=O)Cc3cccs3)cc2)no1,n,x,x,x,x,x,x,
CC(C)(C)OC(=O)[C@H]1[C@H](c2ccc([N+](=O)[O-])cc2)C2(C(=O)c3ccccc3C2=O)C2c3ccccc3C=NN21 (stereo partly specified),n,n,n,n,36,n,9.9,
CC(C)(C)C(=O)NC1=NN(c2c(Cl)cc(Cl)cc2Cl)C(=O)C1,n,n,n,n,44,n,n,
COc1cc(/C=C2\SC(=Nc3ccc(N4CCOCC4)cc3)N(C)C2=O)ccc1OC(C)C(=O)O (stereo unspecified),n,n,n,n,41,52,17,
O=C1[C@H](Cc2ccccc2)NCC=CC[C@H](c2ccc(Cl)cc2)N1Cc1ccccc1,n,n,n,n,n,x,x,
CCOC(=O)N1CCN(C(=O)C[C@H]2C[C@@]3(C(=O)OC)C(=C[C@H](C(C)C)O[C@@H]3C3CC3)N(Cc3ccco3)C2=O)CC1,x,n,n,n,n,x,x,
CN1CCN(S(=O)(=O)c2cccc(C(=O)Nc3sc4c(c3-c3nc5ccccc5[nH]3)CCCC4)c2)CC1,n,n,25,n,38,n,20,
O=C(NCc1ccc(Cl)cc1)C1C2C=CC3(CN(Cc4ccccc4)C(=O)C13)O2 (stereo unspecified),x,n,n,n,n,x,x,
SMILES,HTRA1 inh,ABHD4 inh,SIAE primary,PRMT1 FP inh,rCAG binder,rCAG bind conf,dCAG dye counter,others
CCOC(=O)C1=C(C)c2ccccc2N(S(=O)(=O)C(F)(F)F)C1C(=O)OCC (stereo unspecified),n,n,n,n,n,x,x,
CCOC(=O)C1CCN(S(=O)(=O)c2ccc3c(c2)CC(=O)N3C)CC1,n,n,n,n,n,x,x,
Cc1ccc(C(=O)CNc2cccc([N+](=O)[O-])c2)cc1,n,n,n,n,n,x,x,
Oc1ccc(/C=C/c2ccccc2F)c2cccnc12,x,n,n,n,x,x,x,
CCOC(=O)CC1=NN(c2ccccc2)C(=O)/C1=C\c1ccc(OC)cc1OC,n,n,n,n,65.1,n,5.3,
COc1ccccc1N(CC(=O)Nc1cccc(C(F)(F)F)c1)S(C)(=O)=O,n,n,n,n,n,x,x,
NS(=O)(=O)c1ccc(NS(=O)(=O)c2ccc(NC(=O)c3ccc(-c4ccccc4)cc3)cc2)cc1,n,n,n,n,59,72,39,
Cc1cc(S(=O)(=O)Nc2nc(CN3CCOCC3)nc3sc4c(c23)CCC4)ccc1F,n,n,n,n,53.7,49.3,13.8,
COc1cccc(NC(=O)CN(C)C(=O)Cn2cnc3ccccc3c2=O)c1,n,n,n,n,n,x,x,
CCOc1cc(/C=C(/NC(C)=O)C(=O)O)cc(Cl)c1OCc1ccc(Br)cc1,n,n,n,n,43,n,6.7,
Cc1cccc(C(=O)Nc2sc3c(c2C(=O)O)CCCC3)c1,n,n,n,n,40.9,n,9.3,
COc1ccc(CC(=O)Nc2ccc(C(=O)Nc3ccccc3C(=O)O)cc2)cc1OC,n,n,n,n,58.6,42.0,9.9,
Cc1c(NS(=O)(=O)c2cccc(C(=O)OCC(=O)N(C)C3CCCCC3)c2)c(=O)n(-c2ccccc2)n1C,n,n,n,n,n,x,x,
COc1ccc(C2CC(c3ccccc3)=NN2c2ccc(Cl)c(C(=O)O)c2)cc1 (stereo unspecified),n,n,n,n,60.7,55.4,17.0,
Cc1ccsc1/C=C1\SC(=S)N(CC2CCCO2)C1=O (stereo unspecified),n,n,n,n,36,n,n,
Cc1ccc2c(=O)cc(C(=O)Nc3ccc(S(=O)(=O)Nc4onc(C)c4C)cc3)oc2c1,n,n,n,n,61,37,11,
C[C@H](c1ccccc1)N1C[C@@H](COCc2ccccc2)Oc2cccc(Oc3ccc(C(C)(C)C)cc3)c2S1(=O)=O,x,n,n,n,n,x,x,
CC(C)CNC(=O)C1Nc2ccc(OC(F)(F)F)cc2C2C=CCC12 (stereo unspecified),n,n,n,n,n,x,x,
O=C(Nc1cccc(-c2nc3ccccc3c(=O)o2)c1)c1ccccc1,n,n,n,n,36,n,n,
COc1ccc(-c2ccccc2)cc1NC(=O)[C@@H]1O[C@H](CO)[C@H](O)[C@H](O)[C@H]1O,x,n,n,n,n,x,x,
Cc1ccc(-c2nn(-c3ccccc3)cc2C=C2SC(=S)N(CCS(=O)(=O)O)C2=O)cc1,x,n,n,n,86.7,94.3,77.5,
N#Cc1c(SCC(=O)Nc2nc3ccc(Br)cc3s2)sc2c(O)cc(=O)[nH]c12,n,n,n,n,67.1,82.0,50.9,
O=[N+]([O-])c1ccc(S(=O)(=O)Nc2nc(-c3ccccc3)cs2)cc1,n,n,n,n,66,41,11,

# High-throughput results: PubChem, The Scripps Research Institute Molecular Screening Center
